Screens as filed in PubChem.
b-catenin transl: modulators of beta-catenin nuclear translocation | HeLa beta-catenin nuclear translocation, immunofluorescence imaging | nuclear translocation activity, % at 5 µM | hit rate 0.3% among 190,000 | AID 1665;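 active means nuclear translocation activity above 50% at 5 µM, with a well cell count of 50 or more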;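 further: per-cell ratio of nuclear to cytoplasmic median beta-catenin stain intensity; plate controls were DMSO negative control for no effect and GSK-3 inhibitor IX positive control for full effect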
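Test system: human HeLa cell line; Doses: 5 µM primary, 0.02–20 µM confirmation; Incubation: 24 h compound exposure, 37°C; Detection: beta-catenin immunofluorescence imaging with DAPI; Read-out: beta-catenin nuclear/cytoplasmic ratio, % activation.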
NPY1 pot ag: potentiates or activates human NPY-Y1 receptor. NPY-Y1 expressing cells, potentiator/agonist activation. activation, % at 3.6 µM. hit rate 0.37% among 220,000; in the data active means activation above about 33%, passing the limit was not always enough;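 further: cells stimulated with NPY at EC10 then isoproterenol at EC100; 0% = low agonist plus stimulus and 100% = saturating agonist plus stimulus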
Target sequence (P25929 whole entry, looked up): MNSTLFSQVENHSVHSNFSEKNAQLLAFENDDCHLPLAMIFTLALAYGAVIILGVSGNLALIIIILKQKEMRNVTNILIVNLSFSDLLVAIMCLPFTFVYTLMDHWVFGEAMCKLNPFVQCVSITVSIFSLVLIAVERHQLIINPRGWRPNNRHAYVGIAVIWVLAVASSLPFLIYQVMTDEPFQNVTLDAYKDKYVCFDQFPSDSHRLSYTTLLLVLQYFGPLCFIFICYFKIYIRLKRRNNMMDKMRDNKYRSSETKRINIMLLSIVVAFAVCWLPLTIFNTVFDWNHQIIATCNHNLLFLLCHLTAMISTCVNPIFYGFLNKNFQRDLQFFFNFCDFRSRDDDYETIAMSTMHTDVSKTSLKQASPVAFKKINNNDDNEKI
NPY Y1 blocker: blocks the human neuropeptide Y Y1 receptor; P25929; HEK293-CNG Y1 cells, membrane potential fluorescence; NPY at EC95, then isoproterenol; inhibition, % at 3.6 µM; hit rate 1% among 200,000;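 active means inhibition above the campaign mean inhibition of all tested compounds plus 3 SD, cut at about 20% in these data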;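 further: 0% = DMSO wells given NPY plus isoproterenol and 100% = isoproterenol alone without NPY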
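Material: Y1- and CNG-channel-expressing HEK293 cells / Probe or stimulus: NPY 25 nM then isoproterenol 1 µM plus Ro 20-1724 25 µM / Doses: 3.6 µM single dose, DMSO 0.4% / Schedule: compound incubation 1 h at room temperature, readout 45 min post-stimulation / Signal: membrane potential fluorescence / Benchmarks: isoproterenol-only wells as full block versus NPY-plus-isoproterenol wells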
NPY2 pot ag: human NPY-Y2 potentiation or agonism, primary screen; cells expressing NPY-Y2, potentiator/agonist read-out; AID 1359; P49146; hit rate 0.45% among 220,000; activation, % at 3.6 µM; in the data active means activation above about 27%;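 further: cells stimulated with NPY near EC25 plus isoproterenol at EC100; 0% = vehicle plus submaximal agonist and 100% = vehicle plus saturating agonist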
MT stabilizer: stabilizes microtubules in HeLa cells. HeLa tubulin immunostaining HCS, 24 h; share of cells brighter than vehicle mean+2SD. % tubulin-high responders, % at 10 µM. hit rate 0.83% among 200,000. AID 2205;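 active means plate Z-score above 3 for both tubulin-high and condensed-nucleus cell shares, with cell loss under 80%, at 10 µM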;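 further: anti alpha tubulin signal scored within the nucleus-defined area of each cell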
NPY-Y2 antag: blocks the human neuropeptide Y Y2 receptor; P49146; NPY-Y2 expressing cells, antagonist mode; inhibition, % at 2.7 µM; hit rate 0.99% among 140,000; AID 793; in the data active means inhibition above about 17%;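 further: 0% = vehicle with agonist challenge and 100% = reference antagonist with challenge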
Starred values were filed as active, the others as inactive; . = no result given. Sampled rows, rich in hits. Any-hit rate of the full collection: about 2.6%.

SMILES	b-catenin transl	NPY1 pot ag	NPY Y1 blocker	NPY2 pot ag	MT stabilizer	NPY-Y2 antag
Cc1c(O)c(CN2CCCC2)cc2c1oc(=O)c1ccccc12	-8	65*	-17	57*	6	2
CC(NC(=O)Cn1ncc(Cl)c(Cl)c1=O)C12CC3CC(CC(C3)C1)C2 (centres undefined)	2	82*	-16	72*	5	2
Cc1oc(-c2cccs2)nc1CN1CCN(Cc2ccc(F)c(F)c2)C(CCO)C1 (centres undefined)	-3	-1	4	4	4	.
c1ccc(CN2C3=NCCN3c3ccccc32)cc1	.	-19	3	-2	2	3
CCN=C1NN=C(c2cc(C)n(CCc3ccccc3)c2C)CS1	.	-7	5	11	2	.
CCn1c(Cn2nnc(-c3ccccc3)n2)nnc1SCC(=O)Nc1cccc(C(C)=O)c1	-1	1	-8	20	6	-4
FC(F)(F)c1cccc(NC(=S)NNC(=S)Nc2ccc(Cl)cc2)c1	0	74*	.	45*	.	.
CC(C)(C)c1nc2ccccc2c2nnc(SCC(=O)Nc3nc4ccccc4s3)n12	2	-10	8	-12	9	3
O=C(c1ccc(N2CCCCC2)c([N+](=O)[O-])c1)N(c1ccccn1)c1ccccn1	-2	6	4	-7	3	.
O=C1c2cccnc2C(Nc2ccc(Br)cc2Br)N1Cc1cccs1 (centres undefined)	-4	-1	3	2	5	.
Cc1ncoc1C(=O)N1CCCC(C(=O)c2ccc(-c3ccccc3)cc2)C1 (centres undefined)	-1	18	3	3	1	.
Cc1[nH]c2ccccc2c1C(=O)CSc1nc2ccccc2c(=O)n1-c1ccccc1F	0	0	3	-22	8	.
Cc1ccc(C(=O)CCNc2ccc(F)c(Cl)c2)o1	2	-1	4	6	2	2
O=C(Nc1ccccc1Br)c1ccccc1-c1ccccc1	58*	-19	3	3	15*	5
Oc1ccc(-c2nc(-c3ccc(O)c(O)c3)cs2)cc1	66*	18	-8	7	15*	0
COc1ccc(-c2nn3c(-c4cccc(C)c4)nnc3s2)cc1OC	.	8	-1	1	33*	4
O=c1cc(-c2ccccc2F)oc2ccccc12	1	-19	5	2	2	4
Cc1cccc(-n2ncc3c(NCc4ccco4)ncnc32)c1	45	-4	6	10	28*	6
O=C(/C=C/c1cccs1)Nc1cccc(NC(=O)/C=C/c2cccs2)n1	3	9	-9	20	3	0
CCc1ccc(C2=CC(c3cc(Br)ccc3F)n3ncnc3N2)cc1 (centres undefined)	2	6	5	4	30*	7
COc1ccccc1NC(=O)/C(C#N)=C/C=C/c1ccco1	61*	-13	2	-7	41*	6
Cc1cnc(C(=O)Nc2ccccc2-c2ccc(C)o2)cn1	-5	101*	4	56*	1	3
COc1cccc(CNC(=S)Nc2cc(C)ccc2C)c1	0	3	-5	-13	2	.
O=C(c1ccc(F)cc1)N(NC(=O)C(O)(c1ccccc1)c1ccccc1)c1ccccc1	-2	-56	49*	-3	1	30*
OC(CNCc1ccc(F)cc1)(c1ccccc1)c1ccc(F)cc1 (centres undefined)	.	-8	9	-1	1	9
SMILES	b-catenin transl	NPY1 pot ag	NPY Y1 blocker	NPY2 pot ag	MT stabilizer	NPY-Y2 antag
O=C1C2CC=CCC2C(=O)N1c1ccc(NCCc2ccc(Cl)cc2)c([N+](=O)[O-])c1 (centres undefined)	-3	5	2	17	2	-4
CCOC(=O)CN(C(=O)CSc1nnc(COc2ccc(OC)cc2)n1C)c1ccccc1	1	112*	-14	103*	3	0
COc1cc(C(=O)NNC2=NC(C)(C)Cc3cc(C)c(C)cc32)cc(OC)c1OC	-1	-19	3	-1	4	2
CC(=O)NNC(=O)CCC(=O)Nc1ccccc1	-1	-1	-1	0	3	3
CN(C)CCNC(=O)c1ccc2c(c1)N(Cc1ccc(F)cc1)CCS2	.	75*	-8	65*	3	5
CCOc1ccc(N(CC(=O)NC(C)CC)S(=O)(=O)c2c(C)noc2C)cc1 (centres undefined)	.	4	5	-4	6	4
C=CCCC1(C)C(=O)N(c2ccccc2)c2ccccc21 (centres undefined)	.	-1	-5	-4	19*	4
COc1ccc(NC(=O)c2ccc(CNS(=O)(=O)c3cccc(OC)c3)cc2)cc1	-2	19	-8	10	2	-1
COc1ccc2oc(=Nc3cccc(F)c3)c(C(N)=O)cc2c1	61*	0	-6	12	9	.
Cc1ccccc1Nc1c(-c2ccccn2)nc2ccccn12	0	35*	6	35*	5	.
c1ccc(N2CCN(c3ncnc4c3oc3ccccc34)CC2)cc1	.	-14	23*	-24	2	22*
COc1ccc(-c2c/c(=N\c3nc(-c4ccccc4)c(C)s3)c3ccccc3o2)cc1O	165*	-13	2	16	7	1
Cn1c(-c2ccc3c(c2)OCO3)cnc1NCc1ccccc1	4	-15	12	3	20*	10
N#CC1=C(SCC(=O)Nc2nccs2)NC(=O)CC1c1ccccc1 (centres undefined)	.	-12	7	-4	40*	2
COC(=O)C1=C(N)c2c(F)cccc2C1(C#N)c1ccc(F)cc1 (centres undefined)	.	-11	7	-1	2	3
COc1ccc2nc(SCC(=O)Nc3ccc(S(=O)(=O)Nc4nccc(C)n4)cc3)[nH]c2c1	0	-8	-3	18	3	-4
COc1ccc(/C=N/NC(=O)C2COc3ccccc3O2)cc1OC (centres undefined)	2	0	11	-13	2	.
N#Cc1c(NC(=O)CSc2nnc(-c3ccco3)n2-c2ccccc2)sc2c1CCC2	-1	111*	-4	43*	3	1
CC1=CCC2C(=O)N(c3ccc(C)cc3)C(=O)C2C1 (centres undefined)	.	-33	1	-29	1	2
CC1CCC(C(C)C)C(OC(=O)Cn2c(-c3ccccc3)[n+](C)c3ccccc32)C1 (centres undefined)	-7	-129	112*	-37	4	80*
COc1cc(OC)c(C2=NOC(C(=O)NCc3cccs3)C2)cc1Cl (centres undefined)	24	-2	20	-19	19*	.
O=C(CN1C2=NCCN2c2ccccc21)C12CC3CC(CC(C3)C1)C2	0	-97	67*	-33	2	49*
COc1ccccc1N1CCN(C(=S)Nc2cccc(C)c2)CC1	6	27	7	-13	8.7*	.
